In brackets after ≈: the same amount, converted by molar mass.
Assays:
Format in all cases: functional, organism-based
Meloidogyne javanica [1] = experiment: Nematicidal activity against second-stage juvenile Meloidogyne javanica (root-knot nematode) assessed as paralysis measured after 1 day; settings: 24 h
Method in brief: (§1)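 Compounds diluted from ethanol stocks into water with Tween 20 (final ≤1% ethanol, ≤0.3% Tween). Motile vs paralyzed scored microscopically; Schneider-Orelli correction for water-control paralysis; EC50 by log-logistic regression; six replicates, two experiments.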

Meloidogyne javanica [2] = experiment: Nematicidal activity against second-stage juvenile Meloidogyne javanica (root-knot nematode) assessed as paralysis measured after 1 hr; method in brief: as §1
Meloidogyne incognita [3] = experiment: Nematicidal activity against second-stage juvenile Meloidogyne incognita (root-knot nematode) assessed as paralysis measured after 1 day; settings: 24 h; method in brief: as §1
Meloidogyne incognita [4] = experiment: Nematicidal activity against second-stage juvenile Meloidogyne incognita (root-knot nematode) assessed as paralysis measured after 1 hr; method in brief: as §1

SMILES: CCCCCCCCC(C)=O [2-DECANONE]
- EC50 (Meloidogyne javanica [1]): 55.9 µg/mL (≈ 358 µM)
- EC50 (Meloidogyne javanica [2]): > 500 µg/mL
- EC50 (Meloidogyne incognita [3]): 55.6 µg/mL (≈ 356 µM)
- EC50 (Meloidogyne incognita [4]): 235 µg/mL (≈ 1500 µM)

SMILES: CCCCCCCCCCC(C)=O [2-DODECANONE]
- EC50 (Meloidogyne javanica [1]): 59.9 µg/mL (≈ 325 µM)
- EC50 (Meloidogyne javanica [2]): > 500 µg/mL
- EC50 (Meloidogyne incognita [3]): 33.8 µg/mL (≈ 183 µM)
- EC50 (Meloidogyne incognita [4]): > 500 µg/mL

SMILES: CCCCCCCC(C)O (stereo not drawn) [2-NONANOL]
- EC50 (Meloidogyne javanica [1]): 137 µg/mL (≈ 950 µM)
- EC50 (Meloidogyne javanica [2]): 178 µg/mL (≈ 1230 µM)
- EC50 (Meloidogyne incognita [3]): 108 µg/mL (≈ 746 µM)
- EC50 (Meloidogyne incognita [4]): 130 µg/mL (≈ 899 µM)

SMILES: CCCCCCCC(C)=O [2-NONANONE]
- EC50 (Meloidogyne javanica [1]): 119 µg/mL (≈ 837 µM)
- EC50 (Meloidogyne javanica [2]): 357 µg/mL (≈ 2510 µM)
- EC50 (Meloidogyne incognita [3]): 118 µg/mL (≈ 832 µM)
- EC50 (Meloidogyne incognita [4]): 279 µg/mL (≈ 1960 µM)

SMILES: CCCCCCCCCCCC(C)=O [2-TRIDECANONE]
- EC50 (Meloidogyne javanica [1]): 200 µg/mL (≈ 1010 µM)
- EC50 (Meloidogyne javanica [2]): > 500 µg/mL
- EC50 (Meloidogyne incognita [3]): 204 µg/mL (≈ 1030 µM)
- EC50 (Meloidogyne incognita [4]): > 500 µg/mL

SMILES: CCCCCCCCCC(C)=O [METHYL NONYL KETONE]
- EC50 (Meloidogyne javanica [1]): 22.5 µg/mL (≈ 132 µM)
- EC50 (Meloidogyne javanica [2]): > 500 µg/mL
- EC50 (Meloidogyne incognita [3]): 20.6 µg/mL (≈ 121 µM)
- EC50 (Meloidogyne incognita [4]): > 500 µg/mL

SMILES: CCCCCCCCOC(C)=O [OCTYL ACETATE]
- EC50 (Meloidogyne javanica [1]): 61.4 µg/mL
- EC50 (Meloidogyne javanica [2]): 111 µg/mL
- EC50 (Meloidogyne incognita [3]): 37.3 µg/mL
- EC50 (Meloidogyne incognita [4]): 61.6 µg/mL

Reference: ChEMBL document CHEMBL3046215, “Aliphatic ketones from Ruta chalepensis (Rutaceae) induce paralysis on root knot nematodes” (J Agric Food Chem, 2011)
